In ChEMBL document CHEMBL1128535, “Synthesis using a Fmoc-based strategy and biological activities of some reduced peptide bond pseudopeptide analogues of dynorphin A1” (J Med Chem, 1995):
*1 amine or outer side, *2 acyl side, *3 side chain or, on linkers, in order; H or OH if unused. Where a SMILES comes first, the peptide text is derived from it. Side-chain parts run from the residue outwards. [ ]: non-standard residue; d: D form. The star is where a group is joined. X2 = CC[C@H](C)[C@H](NC[C@H](CCCCN)N*)C(=O)N[C@@H](CCCN=C(N)N)C(=O)N1CCC[C@H]1C(=O)N[C@@H](CCCCN)C(N)=O; N(2-aminoethyl)Phe = O=C([C@H](Cc1ccccc1)N(CCN[*:3])[*:1])[*:2]; X4 = CC(C)C[C@@H](CN([C@@H](CCCN=C(N)N)C(=O)[*:2])[*:1])N[*:3]; X5 = NCCCC[C@@H](CN([C@@H](CCCN=C(N)N)C(=O)[*:2])[*:1])N[*:3]; X1 = CC(C)C[C@@H](C(=O)[*:2])N(C[C@H](Cc1ccccc1)N[*:3])[*:1]

What was measured:
[1] = target: Mu-type opioid receptor (Cavia porcellus, UniProt P97266); test: Binding affinity against Opioid receptor mu 1 from Guinea pig brain homogenate using [3H]DAMGO; format: tissue-based
Mu-type opioid receptor, sequence (P97266 whole entry): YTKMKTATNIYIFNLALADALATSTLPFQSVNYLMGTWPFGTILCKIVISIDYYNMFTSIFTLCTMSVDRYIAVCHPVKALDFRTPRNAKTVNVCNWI

[2] = target: Kappa-type opioid receptor (Cavia porcellus, UniProt P41144); test: Binding affinity against Opioid receptor kappa 1 of Guinea pig brain homogenate using [3H]U-69593; format: tissue-based
Kappa-type opioid receptor, sequence (P41144 whole entry): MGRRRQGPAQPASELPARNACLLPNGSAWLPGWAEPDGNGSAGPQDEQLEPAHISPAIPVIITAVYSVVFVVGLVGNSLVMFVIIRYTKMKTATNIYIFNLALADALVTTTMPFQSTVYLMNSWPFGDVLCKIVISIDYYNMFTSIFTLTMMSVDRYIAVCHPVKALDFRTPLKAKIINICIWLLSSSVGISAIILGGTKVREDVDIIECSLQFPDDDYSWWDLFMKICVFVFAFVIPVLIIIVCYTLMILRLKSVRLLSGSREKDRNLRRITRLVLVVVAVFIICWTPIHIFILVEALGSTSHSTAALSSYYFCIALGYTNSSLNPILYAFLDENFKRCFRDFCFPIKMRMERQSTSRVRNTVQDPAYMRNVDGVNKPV

[3] = species on record: Cavia porcellus; test: Binding affinity against smooth muscle tissue of Guinea pig ileum; format: functional
Procedure, shortened: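 Longitudinal muscle–myenteric plexus strips from male Hartley guinea pigs (250–500 g) in oxygenated Krebs buffer at 37 °C under 1 g tension. Transmural stimulation at 0.1 Hz, 0.4 ms, supramaximal voltage, with no peptidase inhibitors. Cumulative agonist doses every 3 min; % inhibition of contraction height measured. IC50 from a Hill-equation fit of mean data from 2–4 tissues.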

[4] = target: Kappa-type opioid receptor (Cavia porcellus) (UniProt P41144); test: Ratio of IC50 for central and peripheral kappa opioid receptor binding in guinea pig
Kappa-type opioid receptor (Cavia porcellus), sequence (P41144 whole entry): as above

[5] = Selectivity as ratio of IC50 for delta and mu opioid receptors; conditions: Cavia porcellus
[6] = species on record: Cavia porcellus; test: Selectivity as ratio of IC50 for mu and kappa opioid receptors

SMILES: CC[C@H](C)[C@H](NC(=O)[C@H](CCCN=C(N)N)NC[C@H](CCCCN)NC(=O)[C@H](CC(C)C)NC(=O)[C@H](Cc1ccccc1)NC(=O)CNC(=O)CNC(=O)[C@@H](N)Cc1ccc(O)cc1)C(=O)N[C@@H](CCCN=C(N)N)C(=O)N1CCC[C@H]1C(=O)N[C@@H](CCCCN)C(N)=O
- IC50 [1]: 9 nM
- IC50 [2]: 0.9 nM
- IC50 [3]: 70.6 nM

SMILES: CC[C@H](C)[C@H](NC(=O)[C@H](CCCN=C(N)N)NC(=O)[C@H](CCCN=C(N)N)NC(=O)[C@H](CC(C)C)NC(=O)[C@H](Cc1ccccc1)NC(=O)CNC(=O)CNC(=O)[C@@H](N)Cc1ccc(O)cc1)C(=O)N[C@@H](CCCCN)CN1CCC[C@H]1C(=O)N[C@@H](CCCCN)C(N)=O
- IC50 [1]: 5.2 nM
- IC50 [2]: 0.24 nM
- IC50 [3]: 2.1 nM

SMILES: CC[C@H](C)[C@H](NC[C@H](CCCCN)NC(=O)[C@H](CCCN=C(N)N)NC(=O)[C@H](CC(C)C)NC(=O)[C@H](Cc1ccccc1)NC(=O)CNC(=O)CNC(=O)[C@@H](N)Cc1ccc(O)cc1)C(=O)N[C@@H](CCCN=C(N)N)C(=O)N1CCC[C@H]1C(=O)N[C@@H](CCCCN)C(N)=O (H-YGGFLR-X2)
- IC50 [1]: 9.2 nM
- IC50 [2]: 0.16 nM
- IC50 [3]: 2.8 nM

SMILES: CC[C@H](C)[C@H](NC(=O)[C@H](CCCN=C(N)N)NC(=O)[C@H](CCCN=C(N)N)NC(=O)[C@H](CC(C)C)NC[C@H](Cc1ccccc1)NC(=O)CNC(=O)CNC(=O)[C@@H](N)Cc1ccc(O)cc1)C(=O)N[C@@H](CCCN=C(N)N)C(=O)N1CCC[C@H]1C(=O)N[C@@H](CCCCN)C(N)=O (H-[X1]([Gly-Gly-Tyr])RRIRPK-NH2)
- IC50 [1]: 12 nM
- IC50 [2]: 0.55 nM
- IC50 [3]: 16.6 nM

SMILES: CC[C@H](C)[C@H](NC(=O)[C@H](CCCN=C(N)N)NC(=O)[C@H](CCCN=C(N)N)NC[C@H](CCCCN)NC(=O)[C@H](Cc1ccccc1)NC(=O)CNC(=O)CNC(=O)[C@@H](N)Cc1ccc(O)cc1)C(=O)N[C@@H](CCCN=C(N)N)C(=O)N1CCC[C@H]1C(=O)N[C@@H](CCCCN)C(N)=O (H-[X5]([Phe-Gly-Gly-Tyr])RIRPK-NH2)
- Ratio [4]: 78.4
- Selectivity [5]: 59

SMILES: CC[C@H](C)[C@H](NC(=O)[C@H](CCCN=C(N)N)NC(=O)[C@H](CCCN=C(N)N)NC[C@H](CC(C)C)NC(=O)[C@H](Cc1ccccc1)NC(=O)CNC(=O)CNC(=O)[C@@H](N)Cc1ccc(O)cc1)C(=O)N[C@@H](CCCN=C(N)N)C(=O)N1CCC[C@H]1C(=O)N[C@@H](CCCCN)C(N)=O (H-[X4]([Phe-Gly-Gly-Tyr])RIRPK-NH2)
- Ratio [4]: 30.4
- IC50 [1]: 0.64 nM
- IC50 [2]: 0.61 nM
- Selectivity [6]: 1
- Selectivity [5]: 52
- IC50 [3]: 21 nM

SMILES: CC[C@H](C)[C@H](NC(=O)[C@H](CCCN=C(N)N)NC(=O)[C@H](CCCN=C(N)N)NC(=O)[C@H](CC(C)C)NC(=O)[C@H](Cc1ccccc1)NC(=O)CNC(=O)CNC[C@@H](N)Cc1ccc(O)cc1)C(=O)N[C@@H](CCCN=C(N)N)C(=O)N1CCC[C@H]1C(=O)N[C@@H](CCCCN)C(N)=O
- Ratio [4]: 38.5
- IC50 [1]: 96 nM
- IC50 [2]: 8 nM
- Selectivity [6]: 12
- Selectivity [5]: 25
- IC50 [3]: 308 nM

SMILES: CC[C@H](C)[C@H](NC(=O)[C@H](CCCN=C(N)N)NC(=O)[C@H](CCCN=C(N)N)NC(=O)[C@H](CC(C)C)NC(=O)[C@H](Cc1ccccc1)NCCNC(=O)CNC(=O)[C@@H](N)Cc1ccc(O)cc1)C(=O)N[C@@H](CCCN=C(N)N)C(=O)N1CCC[C@H]1C(=O)N[C@@H](CCCCN)C(N)=O (H-[N(2-aminoethyl)Phe]([Gly-Tyr])LRRIRPK-NH2)
- IC50 [1]: 1040 nM
- IC50 [2]: 17 nM
- IC50 [3]: 20.5 nM

SMILES: CC[C@H](C)[C@@H](CN[C@@H](CCCN=C(N)N)C(=O)N1CCC[C@H]1C(=O)N[C@@H](CCCCN)C(N)=O)NC(=O)[C@H](CCCN=C(N)N)NC(=O)[C@H](CCCN=C(N)N)NC(=O)[C@H](CC(C)C)NC(=O)[C@H](Cc1ccccc1)NC(=O)CNC(=O)CNC(=O)[C@@H](N)Cc1ccc(O)cc1
- IC50 [1]: 4 nM
- IC50 [2]: 0.36 nM
- IC50 [3]: 3.7 nM
